NTR1 ag: agonists of human NTR1, primary screen, imaging, U2OS cells, beta-arrestin-GFP, high content; Neurotensin receptor type 1 (Homo sapiens), P30989; hit rate 0.17% among 330,000; NTR1-U2OS beta-arrestin-GFP spot imaging, agonist mode; activation, % at 20 µM;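 active = activation at or above 40% of the spot to cytoplasm intensity ratio, with at least 20 cells analyzed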
Target sequence (P30989 whole entry, looked up): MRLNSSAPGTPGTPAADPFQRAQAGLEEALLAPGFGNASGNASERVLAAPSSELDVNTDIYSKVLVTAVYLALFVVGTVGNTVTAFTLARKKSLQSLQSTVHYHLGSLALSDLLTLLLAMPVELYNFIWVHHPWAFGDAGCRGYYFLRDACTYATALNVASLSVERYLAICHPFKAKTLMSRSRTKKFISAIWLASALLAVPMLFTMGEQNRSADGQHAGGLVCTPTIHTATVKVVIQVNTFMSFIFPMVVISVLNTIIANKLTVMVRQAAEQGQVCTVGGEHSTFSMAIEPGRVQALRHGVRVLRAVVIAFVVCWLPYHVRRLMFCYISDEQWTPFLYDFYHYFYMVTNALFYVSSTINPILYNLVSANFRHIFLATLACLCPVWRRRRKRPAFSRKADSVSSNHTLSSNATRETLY
MC4R antagonist: MC4R antagonists of cAMP signaling, primary screen, cell-based, TR-FRET, antagonist arm of biased-ligand search | Melanocortin receptor 4 (Homo sapiens), P32245 | MC4R-expressing cells, MTII-stimulated cAMP, LANCE TR-FRET | inhibition, % at 6.5 µM | hit rate 0.48% among 360,000;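 active = inhibition above its plate's cutoff, the mean of tested wells on that plate plus 3 SD, cut at about 29% in these data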
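Assay system: U2OS cells stably expressing human melanocortin 4 receptor (MC4R) / Dosing: 6.5 µM / Timing: compound 30 min, challenge 1 h, detection 1 h / Measured by: Eu-cAMP/anti-cAMP TR-FRET, emission 671 nm / Replicates: singlicate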
MC4R ag barr: MC4R agonists recruiting beta-arrestin, primary screen, cell-based, luminescence, agonist arm of biased-ligand search. U2OS MC4R beta-arrestin complementation; percent of melanotan II response, DMSO zero. activation, % at 8.9 µM. Melanocortin receptor 4 (Homo sapiens), P32245. hit rate 0.98% among 360,000;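 active = activation above a per-plate cutoff, the mean activation of sample wells on that plate plus 3 SD, cut at about 8% in these data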
AI-2 QS modul: Vibrio harveyi AI-2 quorum sensing modulators, primary screen, JMH597 strain, luminescence/OD600 ratio | Vibrio harveyi JMH597 AI-2 luminescence/OD600 ratio, 9 h; stronger effect = lower value; strain lacks LuxN and CqsS sensors; 0 = neutral-control median | activity change, % at 7.5 µM | hit rate 0.4% among 300,000; in the data active = activity change below about -75%, passing the limit was not always enough;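 note: luminescence divided by OD600 gain over 9 h not by final OD600 alone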
MC4R barr conf: MC4R beta-arrestin agonists, retest, confirmation, cell-based, luminescence, U2OS | AID 602192, 2012 | activation, % at 8.9 µM | shares compounds with MC4R ag barr | hit rate 31% among 2,400 | U2OS MC4R beta-arrestin recruitment; scaled DMSO 0%, Melanotan II 100%;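 active = mean activation across replicates above the hit cutoff set in the earlier primary screen, cut at about 8% in these data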
MOR-DOR barr ag: agonists of MOR-DOR heterodimerization, counter-screen for MC4R biased agonist project, cell-based, luminescence; shares compounds with MC4R ag barr; U2OS PathHunter beta-arrestin, beta-gal luminescence; percent of deltorphin B response, DMSO zero; activation, % at 9.2 µM; hit rate 5.8% among 2,400;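 active = mean activation across replicates exceeds the hit threshold derived in the earlier primary screen, cut at about 18% in these data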
Numbers stand for hits; 0 = inactive; - = no result shown. This is a sample that favours compounds with a hit; in the whole collection about 1.8% have one here.

SMILES	NTR1 ag	MC4R antagonist	MC4R ag barr	AI-2 QS modul	MC4R barr conf	MOR-DOR barr ag
CCc1ccc2nc(NC(=O)CN3C(=O)NC4(CCCC4)C3=O)sc2c1	0	0	0	-	-	-
O=C(c1ccccc1)c1ccccc1N1C(=O)C=CC1=O	0	0	0	0	-	-
CCc1cc2cc(C)ccc2nc1SCC(=O)NC1CCCC1	0	0	11	0	0	0
CCCNC(=O)C(=O)NCC(c1ccc2c(c1)OCO2)N1CCN(c2ccc(F)cc2)CC1 (stereo not given)	0	0	0	0	-	-
Oc1oc(-c2ccccc2)nc1/C=N/c1ccccn1	0	0	0	0	-	-
Cc1cc(NC(=O)c2noc3c2CCCCC3)nn1Cc1ccc(Cl)cc1	0	0	12	0	0	0
COc1nc(NC(C)C)nc(N(C#N)CN2C(=O)c3ccccc3S2(=O)=O)n1	0	0	0	0	-	-
O=C(Cn1nnc(-c2ccccc2Cl)n1)N/N=C/c1ccc(-c2cccc(Cl)c2)o1	0	0	11.3	0	8.9	0
CNc1nc(N/N=C/c2cc3c(cc2[N+](=O)[O-])OCO3)nc(Nc2ccccc2)n1	0	0	24.5	0	0	0
COc1ccccc1-c1cc(C(=O)Nc2cc(C)n(Cc3ccc(Cl)cc3)n2)no1	0	0	21	0	15	0
N#Cc1cc(-c2ccc(Cl)cc2)cnc1Sc1ccc(F)cc1	0	0	18.5	0	0	0
Cc1ccc2[nH]c(O)c(N=NC(=O)C3CC3c3ccccc3)c2c1Br (stereo not given)	0	0	17.9	0	0	0
Cc1ccc(C(=O)Nc2oc(-c3ccccc3)cc2C#N)cc1	0	0	12.4	0	0	0
COc1cc(C(=O)NCC(c2ccco2)N2CCc3ccccc3C2)cc(OC)c1OC (stereo not given)	0	0	0	0	-	-
Cc1ccccc1NC(=O)Cc1nc(COC(=O)c2cc(Cl)ccc2O)cs1	0	0	0	0	-	-
COc1cccc(Nc2nc(C(N)CCc3ccccc3)cs2)n1 (stereo not given)	-	0	16	-	12	0
Cc1ccc(-c2csc3nc4c5ccccc5c(NCCCN(C)C)nn4c(=O)c23)cc1	0	0	13.4	0	32.7	0
c1ccc(-c2cc(-c3nn4c(-c5ccco5)nnc4s3)c3ccccc3n2)cc1	0	0	9.7	0	0	0
O=C(COC(=O)Cc1ccc(Br)cc1)NC1CCCC1	0	0	0	-	-	-
C=CCc1ccc(O)c(-c2cc(CC=C)ccc2O)c1	0	0	9.7	0	0	0
CC(=O)Nc1cc(-c2cccc(C(=O)N(C)C)c2)cn2c(-c3ccc(F)c(Cl)c3)cnc12	-	0	16	-	23	0
Cc1ccc(NC(=O)c2cc(-c3cccc(O)c3)on2)cc1C	0	0	9.6	0	0	0
O=C(COc1ccc(F)cc1Cl)N(Cc1nnc(-c2ccccc2Cl)o1)C1CC1	0	0	0	0	-	-
CC(=O)Nc1sc(C)c(C)c1C(=O)OCC(=O)N(Cc1ccccc1)C(C)C	0	0	0	-	-	-
COc1ccc(-c2ccc(C#N)c(SCC(=O)NCc3ccco3)n2)cc1OC	0	0	16	0	0	0
CC(OC(=O)Cn1cnc2c1c(=O)n(C)c(=O)n2C)C(=O)NC1CCCCC1C (stereo not given)	0	0	0	0	-	-
COC(=O)CSc1nnc(-c2ccccc2OC)o1	0	0	0	0	-	-
Cc1cc(S(=O)(=O)Nc2nc(CN3CCOCC3)nc3sc4c(c23)CCC4)ccc1F	0	0	0	-	-	-

Screening data: PubChem BioAssay, several laboratories
